Results of several laboratories.
Protocols differ between the studies behind these lines.
Target: Tyrosine-protein kinase Srms (SRMS, Homo sapiens, UniProt Q9H3Y6)

| Compound | effect on | mode | technique | tested at | quantity | result |
| --- | --- | --- | --- | --- | --- | --- |
| Cn1cc(-c2cc(F)cc(N3CCn4c(cc5c4CCCC5)C3=O)c2CO)cc(Nc2ccc(N3CCN(C4COC4)CC3)cn2)c1=O | enzyme activity | inhibitor | – | 0.1 µM | inhibition | 17% |
| COc1ncccc1-c1cnn2ccc(N3CCN(C(=O)OC(C)C)CC3)nc12 | binding | – | competition with immobilised ligand | 1 µM | remaining binding | 78% |
| Cc1nn(C)cc1-c1nc2c(N3CCN(Cc4ccc(Cl)cc4)CC3)c(Cl)cnc2[nH]1 | binding | – | competition with immobilised ligand | 1 µM | remaining binding | 100% |
| Nc1ncc(-c2nc(N3CCOCC3)nc(N3CCOCC3)n2)c(C(F)F)n1 | cell-free assay | – | competition with immobilised ligand | 10 µM | remaining binding | 88% |
| Cn1cncc1[C@@](O)(COc1ccc(C#N)cc1-c1ccc(OC(F)(F)F)cc1)c1ccc(C#N)cc1 | cell-free assay | – | competition with immobilised ligand | 1 µM | remaining binding | 100% |
| O=c1[nH]c2ccccc2n1C1CCN(Cc2ccc(-c3[nH]c4cc5ncnc5cc4nc3-c3ccccc3)cc2)CC1 | cell-free assay | – | – | 0.5 µM | remaining signal | 93.1% |
| Cn1cc(-c2cccc(N3CCc4c(sc5c4CC(C)(C)C5)C3=O)c2CO)cc(Nc2ccncn2)c1=O | enzyme activity | inhibitor | – | 1 µM | inhibition | -3% |
| N#CC1(c2ccccn2)CCN(Cc2cc(C(=O)O)c(=O)n3ccccc23)CC1 | cell-free assay | – | competition with immobilised ligand | 1 µM | remaining binding | 93% |
